From ChEMBL document CHEMBL1132156, “Synthesis and structure-activity relationships of potential anticancer agents: alkylcarbamates of 3-(9-acridinylamino)-5-hydroxymethylaniline” (J Med Chem, 1999)
Each block holds one molecule with its values, some of them ahead of it.

Assays:
HL-60 = assay: In vitro inhibition of human leukemic HL-60 cell growth in culture; format: functional, cell-based
Outline: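 HL-60 cells were seeded at 5×10^4 cells/mL in RPMI 1640 with 10% heat-inactivated FBS, penicillin and streptomycin, at 37 °C in 5% CO2. Cells were exposed for 72 h to six or seven drug concentrations, run in duplicate. Viability was read by XTT-tetrazolium microculture absorbance, and IC50 was derived from median-effect plot analysis.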

Mus musculus [1] = assay: […] anticancer activity against B6D2F-1 mice bearing P388 leukemia measured by the Average survival time(day+/-SD) at an intravenous dose of 18(mg/kg).; format: functional
Outline: (§1)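 Male B6D2F1 mice, 8 weeks old, 20–25 g. P388/0 ascites cells (0.2 mL, ascites:saline 1.10) were implanted iv on day 0, and the tumor grew in the liver. Drug was given iv by tail vein on days 1, 3, 5, 7 and 9 (Q2Dx5), with 4–5 mice per group. Survival time was scored as 8 a.m. (0.0), 1 p.m. (0.25) or 5 p.m. (0.5) deaths. %ILS was averaged against untreated controls, and toxic deaths were counted.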

Mus musculus [2] = assay: […] anticancer activity against B6D2F-1 mice bearing P388 leukemia measured by the Average survival time(day+/-SD) at an intravenous dose of 24(mg/kg).; format: functional; outline: as §1
Mus musculus [3] = assay: […] anticancer activity against B6D2F-1 mice bearing P388 leukemia measured by the average survival time(day+/-SD) at an intravenous dose of 12(mg/kg)..; format: functional; outline: as §1
Mus musculus [4] = assay: […] anticancer activity against B6D2F-1 mice bearing P388 leukemia measured by the average weight change(g) after day 7 at an intravenous dose of 18(mg/kg).; format: functional
Outline: (§2)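 Male B6D2F1 mice (8 weeks old, 20–25 g) were implanted iv on day 0 with P388/0 ascites cells (0.2 mL; ascites:saline 1.10), which grew in the liver. Drug was given iv via the tail vein, Q2Dx5, on days 1, 3, 5, 7 and 9. Groups had 4–5 mice. Day 1 value is mean body weight; later days are weight change.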

Mus musculus [5] = assay: […] anticancer activity against B6D2F-1 mice bearing P388 leukemia measured by the average weight change(g) after day 7 at an intravenous dose of 24(mg/kg).; format: functional; outline: as §2
Mus musculus [6] = assay: […] anticancer activity against B6D2F-1 mice bearing P388 leukemia measured by the average weight change(g) after day 11 at an intravenous dose of 18(mg/kg).; format: functional; outline: as §2
Mus musculus [7] = assay: […] anticancer activity against B6D2F-1 mice bearing P388 leukemia measured by the average weight change(g) after day 7 at an intravenous dose of 12(mg/kg).; format: functional; outline: as §2
Mus musculus [8] = assay: […] anticancer activity against B6D2F-1 mice bearing P388 leukemia measured by the increase in lifespan(%) at an intravenous dose of 12(mg/kg)..; format: functional; outline: as §1
Mus musculus [9] = assay: […] anticancer activity against B6D2F-1 mice bearing P388 leukemia measured by the increase in lifespan(%) at an intravenous dose of 18(mg/kg).; format: functional; outline: as §1
Mus musculus [10] = assay: […] anticancer activity against B6D2F-1 mice bearing P388 leukemia measured by the average weight change(g) after day 11 at an intravenous dose of 24(mg/kg).; format: functional; outline: as §2
Mus musculus [11] = assay: […] anticancer activity against B6D2F-1 mice bearing P388 leukemia measured by the average weight change(g) after day 11 at an intravenous dose of 12(mg/kg).; format: functional; outline: as §2
Mus musculus [12] = assay: […] anticancer activity against B6D2F-1 mice bearing P388 leukemia measured by the average weight change(g) after day 9 at an intravenous dose of 12(mg/kg).; format: functional
Outline: (§3)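 Male B6D2F1 mice (8 weeks old, 20–25 g) were implanted iv on day 0 with P388/0 ascites cells (0.2 mL; ascites:saline = 1.10). Tumor grew in the liver. Drug was given iv via the tail vein, Q2Dx5, on days 1, 3, 5, 7 and 9. Body weight was recorded on days 1, 7, 9 and 11 and reported as the average change (g).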

Mus musculus [13] = assay: […] anticancer activity against B6D2F-1 mice bearing P388 leukemia measured by the average weight change(g) after day 9 at an intravenous dose of 18(mg/kg).; format: functional; outline: as §3
Mus musculus [14] = assay: […] anticancer activity against B6D2F-1 mice bearing P388 leukemia measured by the average weight change(g) after day 9 at an intravenous dose of 24(mg/kg).; format: functional; outline: as §3
Mus musculus [15] = assay: […] anticancer activity against B6D2F-1 mice bearing P388 leukemia measured by the increase in lifespan(%) at an intravenous dose of 24(mg/kg).; format: functional; outline: as §1
Mus musculus [16] = assay: […] anticancer activity against 5 B6D2F-1 mice bearing P388 leukemia measured by the toxicity death at an intravenous dose of 12(mg/kg)..; format: organism-based; conditions: in vivo; outline: as §1
Mus musculus [17] = assay: […] anticancer activity against 5 B6D2F-1 mice bearing P388 leukemia measured by the toxicity death at an intravenous dose of 18(mg/kg).; format: organism-based; conditions: in vivo; outline: as §1
Mus musculus [18] = assay: […] anticancer activity against 5 4 B6D2F-1 mice bearing P388 leukemia measured by the toxicity death at an intravenous dose of 24(mg/kg).; format: organism-based; conditions: in vivo; outline: as §1
Mus musculus [19] = assay: […] anticancer activity against B6D2F-1 mice bearing P388 leukemia measured by the average body weight(g) after day 1 at an intravenous dose of 18(mg/kg).
Mus musculus [20] = assay: […] anticancer activity against B6D2F-1 mice bearing P388 leukemia measured by the average body weight(g) after day 1 at an intravenous dose of 24(mg/kg).
Mus musculus [21] = assay: […] anticancer activity against B6D2F-1 mice bearing P388 leukemia measured by the average body weight(g) after day 1 at an intravenous dose of 12(mg/kg).

SMILES: Nc1cc(CO)cc(Nc2c3ccccc3nc3c(F)cccc23)c1
IC50 (HL-60): 0.15 µM

SMILES: Nc1cc(CO)cc(Nc2c3ccccc3nc3c(Cl)cccc23)c1
IC50 (HL-60): 0.37 µM

SMILES: Nc1cc(CO)cc(Nc2c3ccccc3nc3c([N+](=O)[O-])cccc23)c1
IC50 (HL-60): 14 µM

SMILES: Nc1cc(CO)cc(Nc2c3ccccc3nc3c(Br)cccc23)c1
IC50 (HL-60): 1.5 µM

SMILES: CC(C)(C)OC(=O)Nc1cc(CO)cc(Nc2c3ccccc3nc3ccccc23)c1
IC50 (HL-60): 0.024 µM | Average survival (Mus musculus [1]): 22.1 days | Average survival (Mus musculus [2]): 21 days | Average survival (Mus musculus [3]): 18 days | Average weight change (Mus musculus [4]): -1.3 g | Average weight change (Mus musculus [5]): -1.4 g | Average weight change (Mus musculus [6]): -1.6 g | Average weight change (Mus musculus [7]): -0.1 g | Increase in life-span (Mus musculus [8]): 181% | Increase in life-span (Mus musculus [9]): 245% | Average weight change (Mus musculus [10]): -1.8 g | Average weight change (Mus musculus [11]): 0.3 g | Average weight change (Mus musculus [12]): -0.7 g | Average weight change (Mus musculus [13]): -1.2 g | Average weight change (Mus musculus [14]): -1.4 g | Increase in life-span (Mus musculus [15]): 228% | Toxicity related death (Mus musculus [16]): 0 | Toxicity related death (Mus musculus [17]): 0 | Toxicity related death (Mus musculus [18]): 2 | Body weight (Mus musculus [19]): 23.9 g | Body weight (Mus musculus [20]): 22.3 g | Body weight (Mus musculus [21]): 23.1 g

SMILES: CNC(=O)c1cccc2c(Nc3cc(N)cc(CO)c3)c3ccccc3nc12
IC50 (HL-60): 0.29 µM

The next lines start with the values.

IC50 (HL-60): 0.029 µM
SMILES: O=C(Nc1cc(CO)cc(Nc2c3ccccc3nc3ccccc23)c1)OCc1ccccc1

IC50 (HL-60): 0.009 µM
SMILES: CC(C)COC(=O)Nc1cc(CO)cc(Nc2c3ccccc3nc3ccccc23)c1

IC50 (HL-60): 0.0085 µM
SMILES: COC(=O)Nc1cc(CO)cc(Nc2c3ccccc3nc3ccccc23)c1

IC50 (HL-60): 0.031 µM
SMILES: CCOC(=O)Nc1cc(CO)cc(Nc2c3ccccc3nc3c(F)cccc23)c1

IC50 (HL-60): 0.01 µM
SMILES: CCOC(=O)Nc1cc(CO)cc(Nc2c3ccccc3nc3c(OC)cccc23)c1

IC50 (HL-60): 0.13 µM
SMILES: CCOC(=O)Nc1cc(CO)cc(Nc2c3ccccc3nc3c(Br)cccc23)c1

IC50 (HL-60): 0.0057 µM
SMILES: CCOC(=O)Nc1cc(CO)cc(Nc2c3ccccc3nc3c(C(=O)NCCN(C)C)cccc23)c1

IC50 (HL-60): 0.0074 µM
SMILES: Cc1cccc2c(Nc3cc(N)cc(CO)c3)c3cccc(C(=O)NCCN(C)C)c3nc12

IC50 (HL-60): 0.12 µM
SMILES: CNC(=O)c1cccc2c(Nc3cc(N)cc(CO)c3)c3cccc(OC)c3nc12
